Data reported in ChEMBL document CHEMBL1765011, “Synthesis and c-Met kinase inhibition of 3,5-disubstituted and 3,5,7-trisubstituted quinolines: identification of 3-(4-acetylpiperazin-1-yl)-5-(3-nitrobenzylamino)-7- (trifluoromethyl)quinoline as a novel anticancer agent” (J Med Chem, 2011).
Calls of active or inactive are those of the source. The calls are words filed in the database; no cut-off is given here.

How the values were obtained:
[1] = target: T1, Hepatocyte growth factor receptor (Homo sapiens, UniProt P08581); assay: Inhibition of purified recombinant c-Met after 60 mins by ELISA
BaF3 [2] = assay: Antiproliferative activity against mouse BAF3 cells expressing TPR-Met after 72 hrs in presence of IL-3; assay type: functional, cell-based; details: BaF3, 72 h
Procedure, shortened: (§1)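 Cells were seeded and exposed next day to a range of compound concentrations for 72 h. Proliferation was read by sulforhodamine B or MTT assay, and IC50 derived.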

[3] = target: Hepatocyte growth factor receptor (Mus musculus) (UniProt P16056); assay: Inhibition of TPR-MET autophosphorylation in mouse NIH3T3 cells after 4 hrs by Western blotting; assay type: cell-based
Procedure, shortened: (§2)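 Exponentially growing cells were treated with compound for 4 h at 37 °C and lysed in SDS sample buffer. Lysates were run on 10% SDS-PAGE and blotted to nitrocellulose. Blots were probed for phospho-c-Met and total c-Met, with GAPDH as loading control, and detected by ECL.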

[4] = target: Hepatocyte growth factor receptor (Mus musculus) (UniProt P16056); assay: Inhibition of TPR-MET autophosphorylation in mouse BaF3 cells after 4 hrs by Western blotting; assay type: cell-based; procedure, shortened: as §2
BaF3 [5] = assay: Antiproliferative activity against mouse BAF3 cells expressing TPR-Met after 72 hrs in absence of IL-3; assay type: functional, cell-based; details: BaF3, 72 h; procedure, shortened: as §1
[6] = Clearance in mouse at 10 mg/kg, iv; assay type: ADME, organism-based; design: dose 10 mg/kg, route intravenous; details: in vivo
Procedure, shortened: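 Single iv dose of 10 mg/kg to mice, vehicle DMSO/Tween 80/normal saline. Clearance and half-life were derived from plasma concentration-time data. Average of three runs.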

[7] = Volume of distribution at steady state in mouse at 10 mg/kg, iv; assay type: ADME, organism-based; design: dose 10 mg/kg, route intravenous; details: in vivo, read-out: Vdss
[8] = Cmax in mouse at 20 mg/kg, po; assay type: ADME, organism-based; design: dose 20 mg/kg, route oral; details: in vivo
Procedure, shortened: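 Oral 20 mg/kg single dose to mice, vehicle DMSO/Tween 80/normal saline. Cmax was read from the plasma concentration-time profile. Average of three runs.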

[9] = Oral bioavailability in mouse at 20 mg/kg; assay type: ADME, organism-based; details: in vivo
[10] = target: Macrophage-stimulating protein receptor (Homo sapiens, UniProt Q04912); assay: Inhibition of RON
Procedure, shortened: (§3)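 ELISA on plates precoated with 20 μg/mL poly(Glu,Tyr) 4:1. Buffer: 10 μM ATP, 50 mM HEPES pH 7.4, 50 mM MgCl2, 0.5 mM MnCl2, 0.2 mM Na3VO4, 1 mM DTT, compound in 1% DMSO. Purified kinase was added and incubated 60 min at 37 °C. Phosphotyrosine was detected with PY99 then HRP anti-mouse IgG, o-phenylenediamine, A490. IC50 was taken from inhibition curves.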

[11] = target: Vascular endothelial growth factor receptor 1 (Homo sapiens, UniProt P17948); assay: Inhibition of Flt-1; procedure, shortened: as §3
[12] = target: Vascular endothelial growth factor receptor 2 (Homo sapiens, UniProt P35968); assay: Inhibition of KDR; procedure, shortened: as §3
[13] = target: Mast/stem cell growth factor receptor Kit (Homo sapiens, UniProt P10721); assay: Inhibition of c-Kit; procedure, shortened: as §3
[14] = target: Platelet-derived growth factor receptor alpha (Homo sapiens, UniProt P16234); assay: Inhibition of PDGFRalpha; procedure, shortened: as §3
[15] = target: Receptor tyrosine-protein kinase erbB-2 (Homo sapiens, UniProt P04626); assay: Inhibition of ErbB2; procedure, shortened: as §3
Ephrin type-A receptor 2 = Ephrin type-A receptor 2 (Homo sapiens, UniProt P29317); assay: Inhibition of EPH-A2; procedure, shortened: as §3
[16] = target: T1, Hepatocyte growth factor receptor; assay: Inhibition of c-Met phosphorylation in human H1993 cells at 0.1 to 3 uM after 4 hrs by Western blotting; assay type: cell-based; procedure, shortened: as §2
[17] = target: T1, Hepatocyte growth factor receptor; assay: Inhibition of c-Met phosphorylation in human H1993 cells at 0.5 uM after 4 hrs by Western blotting; assay type: cell-based; procedure, shortened: as §2
[18] = target: T1, Hepatocyte growth factor receptor; assay: Inhibition of c-Met in human H1993 cells assessed as ERK1/2 phosphorylation at 0.1 to 3 uM after 4 hrs by Western blotting; assay type: cell-based
Procedure, shortened: (§4)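 Exponentially growing cells were exposed to compound for 4 h at 37 °C and lysed in SDS sample buffer. Lysates were resolved on 10% SDS-PAGE and blotted. Blots were probed for phospho- and total ERK1/2 and AKT, with GAPDH loading control, and detected by ECL.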

[19] = target: T1, Hepatocyte growth factor receptor; assay: Inhibition of c-Met in human H1993 cells assessed as AKT phosphorylation at 0.1 to 3 uM after 4 hrs by Western blotting; assay type: cell-based; procedure, shortened: as §4
[20] = target: Hepatocyte growth factor receptor (Mus musculus) (UniProt P16056); assay: Inhibition of TPR-c-Met phosphorylation expressed in mouse […] cells at 0.1 to 3 uM after 4 hrs by Western blotting; assay type: cell-based; procedure, shortened: as §2
[21] = target: Hepatocyte growth factor receptor (Mus musculus) (UniProt P16056); assay: Inhibition of TPR-c-Met phosphorylation expressed in mouse BAF3 cells at 0.1 to 3 uM after 4 hrs by Western blotting; assay type: cell-based; procedure, shortened: as §2
[22] = target: Hepatocyte growth factor receptor (Mus musculus) (UniProt P16056); assay: Inhibition of TPR-c-Met phosphorylation expressed in mouse […] cells assessed as ERK1/2 phosphorylation at 0.1 to 3 uM after 4 hrs by Western blotting; assay type: cell-based; procedure, shortened: as §4
MKN-45 = assay: Antiproliferative activity against human MKN45 cells after 72 hrs; details: MKN-45, 72 h
NCI-H1993 = assay: Antiproliferative activity against human NCI-H1993 cells after 72 hrs; details: NCI-H1993, 72 h
SNU-5 = assay: Antiproliferative activity against human SNU5 cells after 72 hrs; details: SNU-5, 72 h
SNU1 = assay: Antiproliferative activity against human SNU1 cells after 72 hrs; details: SNU1, 72 h
MDA-MB-231 = assay: Antiproliferative activity against human MDA-MB-231 cells after 72 hrs; details: MDA-MB-231, 72 h
NIH3T3 = assay: Antitumor activity against mouse NIH/3T3 cells expressing TPR-Met xenografted in nude mouse assessed as tumor growth inhibition at 100 mg/kg, ip qd for 14 days relative to control; assay type: functional; details: 336 h, route intraperitoneal
Procedure, shortened: (§5)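 Tumor cells, (5-10)×10^6, were implanted sc in nude mice and grown to 700-800 mm3. Tumors were cut into 1 mm3 fragments and trocar-transplanted sc. At 100-150 mm3, mice were randomized (n = 6) to vehicle or ip dosing daily. Volumes were measured twice weekly by caliper, TV = length×width²/2. % inhibition used final-day versus day-1 change against vehicle, with Student's t test.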

[23] = Antitumor activity against human U87MG cells xenografted in nude mouse assessed as tumor growth inhibition at 100 mg/kg, ip qd for 14 days relative to control; assay type: functional, U-87MG ATCC; details: U-87 MG, 336 h, route intraperitoneal; procedure, shortened: as §5
Mus musculus [24] = assay: Toxicity in human U87MG cells xenografted nude mouse assessed as reduction of body weight at 100 mg/kg, ip qd for 14 days; assay type: organism-based, U-87MG ATCC; design: dose 100 mg/kg, route intraperitoneal; details: in vivo, 336 h
Mus musculus [25] = assay: Toxicity in mouse NIH/3T3 cells expressing TPR-Met xenografted nude mouse assessed as reduction in body weight at 100 mg/kg, ip qd for 14 days; assay type: organism-based, NIH3T3; design: dose 100 mg/kg, route intraperitoneal; details: in vivo, 336 h
Ephrin type-B receptor 2 = Ephrin type-B receptor 2 (Homo sapiens, UniProt P29323); assay: Inhibition of EPH-B2; procedure, shortened: as §3
[26] = target: Insulin-like growth factor 1 receptor (Homo sapiens, UniProt P08069); assay: Inhibition of IGF1R
[27] = target: T1, Hepatocyte growth factor receptor; assay: Inhibition of c-Met phosphorylation in human MKN45 cells at 0.1 to 3 uM after 4 hrs by Western blotting; assay type: cell-based; details: MKN-45; procedure, shortened: as §2
[28] = target: T1, Hepatocyte growth factor receptor; assay: Inhibition of purified recombinant c-Met at incubated for 30 mins measured after 100 fold dilution

Hepatocyte growth factor receptor (Mus musculus), sequence (P16056 whole entry): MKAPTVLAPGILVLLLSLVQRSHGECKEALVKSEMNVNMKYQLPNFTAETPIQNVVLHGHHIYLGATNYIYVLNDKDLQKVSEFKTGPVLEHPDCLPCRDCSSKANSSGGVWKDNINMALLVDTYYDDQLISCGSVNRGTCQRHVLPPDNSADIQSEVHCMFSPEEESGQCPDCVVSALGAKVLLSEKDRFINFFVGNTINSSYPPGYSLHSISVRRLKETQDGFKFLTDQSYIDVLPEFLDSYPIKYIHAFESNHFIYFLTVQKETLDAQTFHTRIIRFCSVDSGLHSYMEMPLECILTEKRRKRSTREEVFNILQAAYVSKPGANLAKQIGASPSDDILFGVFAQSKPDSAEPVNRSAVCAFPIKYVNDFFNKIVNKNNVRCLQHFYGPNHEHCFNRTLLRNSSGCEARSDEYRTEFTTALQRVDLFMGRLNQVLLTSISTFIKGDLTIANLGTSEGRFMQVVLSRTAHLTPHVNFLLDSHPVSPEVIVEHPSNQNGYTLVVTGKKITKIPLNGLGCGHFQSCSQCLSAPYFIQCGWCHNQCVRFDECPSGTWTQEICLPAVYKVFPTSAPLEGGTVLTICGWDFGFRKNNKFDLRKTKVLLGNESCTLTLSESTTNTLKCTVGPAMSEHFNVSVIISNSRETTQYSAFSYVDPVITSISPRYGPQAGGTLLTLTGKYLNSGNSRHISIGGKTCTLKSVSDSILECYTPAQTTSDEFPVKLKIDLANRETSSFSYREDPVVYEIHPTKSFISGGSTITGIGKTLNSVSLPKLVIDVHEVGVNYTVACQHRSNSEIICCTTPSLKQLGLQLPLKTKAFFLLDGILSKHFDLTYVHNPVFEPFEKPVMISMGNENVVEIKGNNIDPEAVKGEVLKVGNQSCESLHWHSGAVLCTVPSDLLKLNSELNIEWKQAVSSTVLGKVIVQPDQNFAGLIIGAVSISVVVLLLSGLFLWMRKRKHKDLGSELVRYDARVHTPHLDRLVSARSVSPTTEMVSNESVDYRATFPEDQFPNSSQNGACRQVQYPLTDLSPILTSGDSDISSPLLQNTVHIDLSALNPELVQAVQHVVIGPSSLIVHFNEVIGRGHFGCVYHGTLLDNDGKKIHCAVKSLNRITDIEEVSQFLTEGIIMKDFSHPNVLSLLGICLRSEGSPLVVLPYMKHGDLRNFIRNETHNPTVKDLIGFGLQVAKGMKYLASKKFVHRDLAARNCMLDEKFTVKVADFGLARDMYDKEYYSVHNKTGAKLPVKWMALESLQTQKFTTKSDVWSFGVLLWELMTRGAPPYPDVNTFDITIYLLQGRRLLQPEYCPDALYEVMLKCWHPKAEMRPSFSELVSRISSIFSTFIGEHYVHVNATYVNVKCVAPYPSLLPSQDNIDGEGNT
T1 sequence (P08581 whole entry): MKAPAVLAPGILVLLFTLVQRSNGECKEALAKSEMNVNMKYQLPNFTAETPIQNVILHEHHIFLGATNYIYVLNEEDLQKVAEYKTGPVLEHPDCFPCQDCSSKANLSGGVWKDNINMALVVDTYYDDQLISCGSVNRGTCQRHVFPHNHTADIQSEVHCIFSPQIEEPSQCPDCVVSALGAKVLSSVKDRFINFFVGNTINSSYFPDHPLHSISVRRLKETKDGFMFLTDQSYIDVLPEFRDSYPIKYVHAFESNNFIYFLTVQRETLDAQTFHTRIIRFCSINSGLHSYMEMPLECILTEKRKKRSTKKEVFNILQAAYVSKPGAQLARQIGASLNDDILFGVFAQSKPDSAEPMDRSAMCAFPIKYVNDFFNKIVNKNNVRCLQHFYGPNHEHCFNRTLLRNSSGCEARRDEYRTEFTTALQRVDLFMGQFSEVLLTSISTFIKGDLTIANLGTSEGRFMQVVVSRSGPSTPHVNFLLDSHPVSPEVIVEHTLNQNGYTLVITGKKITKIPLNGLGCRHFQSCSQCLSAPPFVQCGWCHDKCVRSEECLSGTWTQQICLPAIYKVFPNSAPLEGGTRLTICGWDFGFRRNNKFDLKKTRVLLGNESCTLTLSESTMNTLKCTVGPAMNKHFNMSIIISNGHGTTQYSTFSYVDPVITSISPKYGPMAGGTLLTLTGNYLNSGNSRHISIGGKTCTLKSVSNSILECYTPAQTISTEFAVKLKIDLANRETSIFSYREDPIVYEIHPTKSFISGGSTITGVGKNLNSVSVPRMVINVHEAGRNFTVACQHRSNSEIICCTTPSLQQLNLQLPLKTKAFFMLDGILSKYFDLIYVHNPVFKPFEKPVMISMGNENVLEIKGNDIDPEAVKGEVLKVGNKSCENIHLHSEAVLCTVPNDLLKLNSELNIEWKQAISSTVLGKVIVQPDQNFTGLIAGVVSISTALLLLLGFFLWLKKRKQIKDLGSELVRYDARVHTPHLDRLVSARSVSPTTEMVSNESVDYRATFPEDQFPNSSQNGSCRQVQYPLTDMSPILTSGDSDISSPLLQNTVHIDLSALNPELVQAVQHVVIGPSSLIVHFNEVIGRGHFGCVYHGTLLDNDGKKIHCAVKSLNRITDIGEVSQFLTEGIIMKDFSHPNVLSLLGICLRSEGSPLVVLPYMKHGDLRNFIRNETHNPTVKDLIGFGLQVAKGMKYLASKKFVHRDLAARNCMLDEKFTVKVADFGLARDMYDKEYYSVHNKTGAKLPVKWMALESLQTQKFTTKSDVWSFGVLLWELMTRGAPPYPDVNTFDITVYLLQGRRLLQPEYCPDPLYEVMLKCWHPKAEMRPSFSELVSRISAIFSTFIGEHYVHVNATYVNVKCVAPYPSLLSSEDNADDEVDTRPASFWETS
Receptor tyrosine-protein kinase erbB-2, sequence (P04626 whole entry): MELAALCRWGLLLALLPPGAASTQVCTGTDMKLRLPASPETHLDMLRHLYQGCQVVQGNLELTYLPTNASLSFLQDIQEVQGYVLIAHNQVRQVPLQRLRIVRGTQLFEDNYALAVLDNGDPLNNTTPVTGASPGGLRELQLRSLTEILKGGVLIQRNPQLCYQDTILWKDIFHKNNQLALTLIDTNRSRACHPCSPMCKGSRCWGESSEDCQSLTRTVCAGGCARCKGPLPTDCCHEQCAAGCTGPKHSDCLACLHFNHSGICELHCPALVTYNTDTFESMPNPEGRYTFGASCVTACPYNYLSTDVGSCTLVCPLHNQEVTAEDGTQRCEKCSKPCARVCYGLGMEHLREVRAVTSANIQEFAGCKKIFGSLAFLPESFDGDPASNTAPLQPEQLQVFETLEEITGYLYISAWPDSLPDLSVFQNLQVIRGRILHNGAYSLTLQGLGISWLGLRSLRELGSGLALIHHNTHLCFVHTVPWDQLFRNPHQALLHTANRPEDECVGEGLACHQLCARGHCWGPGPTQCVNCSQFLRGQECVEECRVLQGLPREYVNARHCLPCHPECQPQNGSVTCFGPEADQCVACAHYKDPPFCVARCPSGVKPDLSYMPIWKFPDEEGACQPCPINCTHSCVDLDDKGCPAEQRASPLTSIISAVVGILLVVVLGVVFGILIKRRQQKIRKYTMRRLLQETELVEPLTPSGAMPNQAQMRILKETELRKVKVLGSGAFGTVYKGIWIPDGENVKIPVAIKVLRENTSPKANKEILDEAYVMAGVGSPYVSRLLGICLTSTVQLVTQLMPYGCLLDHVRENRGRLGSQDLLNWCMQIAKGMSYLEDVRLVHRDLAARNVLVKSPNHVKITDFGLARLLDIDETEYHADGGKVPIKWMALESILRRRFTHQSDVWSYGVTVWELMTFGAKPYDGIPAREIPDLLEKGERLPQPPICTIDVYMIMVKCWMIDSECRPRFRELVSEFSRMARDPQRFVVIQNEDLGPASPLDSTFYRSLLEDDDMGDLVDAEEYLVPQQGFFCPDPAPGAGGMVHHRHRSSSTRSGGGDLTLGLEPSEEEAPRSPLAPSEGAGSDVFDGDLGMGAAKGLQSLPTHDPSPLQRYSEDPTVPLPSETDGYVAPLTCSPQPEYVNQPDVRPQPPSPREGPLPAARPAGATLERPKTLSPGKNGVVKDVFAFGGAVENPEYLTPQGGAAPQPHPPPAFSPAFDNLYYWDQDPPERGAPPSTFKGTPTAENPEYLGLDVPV
Ephrin type-B receptor 2, sequence (P29323 whole entry): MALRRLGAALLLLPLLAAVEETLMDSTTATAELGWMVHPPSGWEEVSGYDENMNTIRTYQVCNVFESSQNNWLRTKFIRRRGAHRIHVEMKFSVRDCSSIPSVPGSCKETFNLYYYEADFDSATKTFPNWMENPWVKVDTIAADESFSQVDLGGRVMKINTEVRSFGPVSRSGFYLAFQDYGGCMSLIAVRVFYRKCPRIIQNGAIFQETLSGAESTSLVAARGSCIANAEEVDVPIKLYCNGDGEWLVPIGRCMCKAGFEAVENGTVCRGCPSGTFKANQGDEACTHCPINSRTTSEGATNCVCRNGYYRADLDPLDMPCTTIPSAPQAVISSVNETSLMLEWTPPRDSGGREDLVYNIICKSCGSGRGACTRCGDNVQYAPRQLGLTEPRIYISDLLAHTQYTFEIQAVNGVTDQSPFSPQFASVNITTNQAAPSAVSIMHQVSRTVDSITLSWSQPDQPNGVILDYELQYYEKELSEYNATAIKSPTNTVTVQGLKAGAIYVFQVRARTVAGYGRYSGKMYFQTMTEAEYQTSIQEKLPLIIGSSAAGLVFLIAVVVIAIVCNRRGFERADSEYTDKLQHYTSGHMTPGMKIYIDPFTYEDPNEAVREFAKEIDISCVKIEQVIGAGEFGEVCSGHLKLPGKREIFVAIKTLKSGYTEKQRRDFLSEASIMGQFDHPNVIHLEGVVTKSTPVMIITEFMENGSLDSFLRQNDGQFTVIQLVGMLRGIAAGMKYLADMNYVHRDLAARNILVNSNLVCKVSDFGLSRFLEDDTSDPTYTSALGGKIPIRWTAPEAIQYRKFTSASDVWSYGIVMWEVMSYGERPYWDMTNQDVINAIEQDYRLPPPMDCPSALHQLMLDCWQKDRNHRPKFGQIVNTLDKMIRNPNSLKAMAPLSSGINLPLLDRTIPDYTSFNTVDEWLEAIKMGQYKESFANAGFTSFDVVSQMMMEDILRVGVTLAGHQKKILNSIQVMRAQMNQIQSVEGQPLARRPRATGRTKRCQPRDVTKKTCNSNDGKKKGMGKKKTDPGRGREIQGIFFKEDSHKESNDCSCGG

For `CC(=O)N1CCN(c2cnc3cc(C(F)(F)F)cc(NCc4cccc([N+](=O)[O-])c4)c3c2)CC1`, the IC50 [1] was 0.00095 µM, the IC50 (BaF3 [2]) was 12.2 µM and the inhibition [3] was “Dose-dependent effect”. The inhibition [4] was “Dose-dependent effect”, the IC50 (BaF3 [5]) was 0.39 µM and the clearance [6] was 59.8 mL/min/kg. For the same compound, the Vd [7] was 16.7 L/kg, the Cmax [8] was 316 ng/mL and the bioavailability [9] was 37.5%. The IC50 [10] was over 10 µM, the IC50 [11] was over 10 µM and the IC50 [12] was over 10 µM. For the same compound, the IC50 [13] was over 10 µM, the IC50 [14] was over 10 µM and the IC50 [15] was over 10 µM. For the same compound, the IC50 (Ephrin type-A receptor 2) was over 10 µM, the inhibition [16] was “Active” and the inhibition [17] was “Active”. The inhibition [18] was “Active”, the inhibition [19] was “Active” and the inhibition [20] was “Active”. The inhibition [21] was “Active”, the inhibition [22] was “Active” and the IC50 (MKN-45) was 1 µM. The IC50 (NCI-H1993) was 5.3 µM, the IC50 (SNU-5) was 1 µM and the IC50 (SNU1) was at least 50 µM. The IC50 (MDA-MB-231) was at least 50 µM, the inhibition in vivo at 100 mg/kg (NIH3T3) was 68% and the inhibition in vivo at 100 mg/kg [23] was 69%. For the same compound, the Activity (Mus musculus [24]) was “Non-toxic”, the Activity (Mus musculus [25]) was “Non-toxic” and the IC50 (Ephrin type-B receptor 2) was over 10 µM. For the same compound, the IC50 [26] was over 10 µM, the inhibition [27] was “Active” and the inhibition [28] was “inactive”.
